Data from ChEMBL document CHEMBL5365541, “Designing peptide amphiphiles as novel antibacterials and antibiotic adjuvants against gram-negative bacteria” (Bioorg Med Chem, 2023).
≈ marks a conversion by molar mass, not a printed value. Calls of active or inactive are those of the source. The calls are words filed in the database; no cut-off is given here. Starred links: 1 amine or outer side, 2 acyl side, 3 side chain; linkers in the order of their positions; H or OH if unused. Non-standard residues stand in square brackets, D forms with d. Residues, ends and D or L forms follow the SMILES beside them. ξ: configuration not given here. X3 = CCCCCCCCCCCCCCCCCCN([C@@H](Cc1c[nH]cn1)C(=O)[*:2])[*:1]; ξDap = NCC(N)C(=O)O

Assays:
Staphylococcus aureus [1] = test: Antibacterial activity against methicillin-resistant Staphylococcus aureus 13C incubated for 20 to 24 hrs by broth microdilution method; type: functional; conditions: time 20-24 hrs
Procedure, shortened: (§1)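 Broth microdilution in MHB: direct colony suspension at 0.5 McFarland diluted to ~10^5 CFU/mL final; peptide stock 1 mg/mL in water at pH 7, serially diluted. Incubated 20-24 h at 37 °C; MIC taken as the lowest concentration inhibiting growth (OD 600 nm, 1% TTC stain); triplicate; vancomycin and gentamicin as positive controls.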

Acinetobacter baumannii = test: Antibacterial activity against Acinetobacter baumannii incubated for 20 to 24 hrs by broth microdilution method; type: functional; conditions: time 20-24 hrs
Procedure, shortened: (§2)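 Broth microdilution: colonies suspended directly to 1.5×10^8 CFU/mL (0.5 McFarland), then diluted in Mueller–Hinton broth to ~10^5 CFU/mL final. PA stock 1 mg/mL in water, pH 7, serially diluted in MHB. Plates incubated 20–24 h at 37 °C. MIC = lowest concentration inhibiting growth, read as OD600 with optional 1% TTC staining. Triplicate.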

HT-29 [2] = test: Cytotoxicity against human HT-29 cells assessed as reduction in cell viability at 500 ug/ml incubated for 24 hrs at pH 6.5 by MTT assay; type: toxicity, cell-based; conditions: ht-29, pH 6.5, 24 h, dose 500 µg/ml
Procedure, shortened: (§3)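 HT-29 cells in McCoy's 5a with 10% FBS were seeded at 15,000 cells/well and grown 24 h at 37 °C, 10% CO2. Medium then changed to pH 7.4 or pH 6.5 (20 mM MOPS, acidified with HCl). Peptide added in 2-fold dilutions, 7.8–500 µg/mL, for 24 h. Wells washed and given fresh pH 7.4 medium. MTT (12 mM, 10 µL) added for 4 h, then SDS-HCl for 4 h; A570 read.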

[3] = Self assembly property of the compound assessed as zeta potential at 250 ug/mL at pH 7 measured after 2 hrs; type: physicochemical; conditions: pH 7, 2 h, dose 250 µg/ml
Procedure, shortened: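 Peptide self-assembled at 1 mg/mL, pH 7, annealed 2 h at 80 °C, and aged overnight. Diluted to 250 µg/mL in water; zeta potential measured at 25 °C.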

[4] = Cytotoxicity against human HT-29 cells assessed as inhibition of cell growth incubated for 24 hrs at pH 7.4 by MTT assay; type: toxicity, cell-based; conditions: HT-29 cells, pH 7.4; procedure, shortened: as §3
HT-29 [5] = test: Cytotoxicity against human HT-29 cells assessed as loss of cell viability at 125 ug/ml incubated for 24 hrs at pH 7.4 by MTT assay; type: toxicity, cell-based; conditions: ht-29, pH 7.4, 24 h, at 125 µg/mL; procedure, shortened: as §3
Escherichia coli [6] = test: Antibacterial activity against Escherichia coli K12 incubated for 20 to 24 hrs by broth microdilution method; type: functional; conditions: time 20-24 hrs; procedure, shortened: as §2
[7] = Self assembly property of the compound assessed as formation of micelles at 1 mg/ml incubated overnight by transmission electron microscopy; type: physicochemical
Procedure, shortened: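 Samples were dissolved at 2 mM in water, pH 7, and left at room temperature overnight. Applied to copper grids for 5 min, blotted, and negatively stained with NanoVan for 30 s. Imaged by TEM at 120 kV.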

Staphylococcus aureus [8] = test: Antibacterial activity against methicillin-resistant Staphylococcus aureus JE2 incubated for 20 to 24 hrs by broth microdilution method; type: functional; conditions: time 20-24 hrs; procedure, shortened: as §1
Staphylococcus aureus [9] = test: Ratio of MIC for methicillin-resistant Staphylococcus aureus JE2 at pH 5.5 to MIC for methicillin-resistant Staphylococcus aureus JE2 at pH 7.0
[10] = Retention time of the compound by RP-HPLC analysis; type: physicochemical
Procedure, shortened: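 Reverse-phase HPLC, linear gradient 0–100% acetonitrile in water with 0.1% TFA over 20 min; retention time recorded.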

Escherichia coli [11] = test: Ratio of MIC for Escherichia coli K12 at pH 5.5 to MIC for Escherichia coli K12 at pH 7.0
[12] = Cytotoxicity against human HT-29 cells assessed as inhibition of cell growth incubated for 24 hrs at pH 6.5 by MTT assay; type: toxicity, cell-based; conditions: HT-29 cells, pH 6.5; procedure, shortened: as §3
[13] = Cytotoxicity against human HT-29 cells assessed as viable cells at 250 ug/ml incubated for 24 hrs at pH 7.4 by MTT assay; type: toxicity, cell-based; conditions: at 250 µg/mL, read-out: Activity; procedure, shortened: as §3
Staphylococcus aureus [14] = test: Antibacterial activity against methicillin resistant Staphylococcus aureus JE2 measured over 21 days by broth microdilution method; type: functional, organism-based; conditions: time 21.0 day
Staphylococcus aureus [15] = test: Antibacterial activity against Methicillin-resistant Staphylococcus aureus JE2 infected in Galleria mellonella assessed as survival at 50 mg/kg measured after 4 days relative to control; type: functional; conditions: JE2, 96 h, time 4 day
Procedure, shortened: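 G. mellonella larvae injected with 10 µL MRSA JE2 at a pre-set infective dose (60-80% lethality within 48 h, not 100% within 24 h) into last left proleg; after 2 h, 10 µL peptide or antibiotic injected into last right proleg; larvae held at 37 °C, mortality recorded daily for 4 days; untreated infected and PBS-only larvae as controls.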

SMILES	MIC (Staphylococcus aureus [1]) [µg/mL]	MIC (Acinetobacter baumannii) [µg/mL]	Activity (HT-29 [2])	Activity [3] [mV]	IC50 at 24 h [4] [µg/mL]	Activity (HT-29 [5]) [%]	MIC (Escherichia coli [6]) [µg/mL]	Activity [7]	MIC (Staphylococcus aureus [8]) [µg/mL]	Ratio (Staphylococcus aureus [9])	Retention_time [10] [min]	Ratio (Escherichia coli [11])	IC50 at 24 h [12] [µg/mL]	viability at 24 h, 250 ug/ml [13] [%]	Activity (Staphylococcus aureus [14])	survival at 50 mg/kg (Staphylococcus aureus [15]) [%]
CCCCCCCCCCCCCCCCCCN[C@@H](Cc1c[nH]cn1)C(=O)N[C@@H](Cc1c[nH]cn1)C(=O)NC(CN)C(=O)NC(CN)C(=O)NC(CN)C(=O)O (some centres undefined) (H-[X3]H[ξDap][ξDap][ξDap]-OH)	32 (≈ 39.8 µM)	64 (≈ 79.7 µM)	Non-Toxic	30.4	126 (≈ 157 µM)	100	64 (≈ 79.7 µM)	Active	64 (≈ 79.7 µM)	> 1	14.4	> 1	72.3 (≈ 90 µM)	0	–	–
CNC(C)[C@@H]1CC[C@@H](N)[C@@H](O[C@H]2[C@H](O)[C@@H](O[C@H]3OC[C@](C)(O)[C@H](NC)[C@H]3O)[C@H](N)C[C@@H]2N)O1 (some centres undefined)	–	1 (≈ 2.09 µM)	–	–	–	–	1 (≈ 2.09 µM)	–	–	–	–	–	–	–	Active	–
CN[C@H](CC(C)C)C(=O)N[C@H]1C(=O)N[C@@H](CC(N)=O)C(=O)N[C@H]2C(=O)N[C@H]3C(=O)N[C@H](C(=O)N[C@H](C(=O)O)c4cc(O)cc(O)c4-c4cc3ccc4O)[C@H](O)c3ccc(c(Cl)c3)Oc3cc2cc(c3O[C@@H]2O[C@H](CO)[C@@H](O)[C@H](O)[C@H]2O[C@H]2C[C@](C)(N)[C@H](O)[C@H](C)O2)Oc2ccc(cc2Cl)[C@H]1O [VANCOMYCIN]	–	–	–	–	–	–	128 (≈ 88.3 µM)	–	–	–	–	–	–	–	–	30
